Assay results reported in ChEMBL document CHEMBL1145811, “Synthesis and antibacterial activity of a novel series of acylides: 3-O-(3-pyridyl)acetylerythromycin A derivatives” (J Med Chem, 2003).
In brackets after ≈: the same amount, converted by molar mass.

Tests used:
Staphylococcus aureus [1] = experiment: In vitro minimum inhibitory concentration for antibacterial activity against Staphylococcus aureus B1 (inducibly MLSb-resistant strain encoded by the erm(C) gene); type: functional
Summary of the method: (§1)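 Agar dilution MIC determined by the Japan Society of Chemotherapy standard method for aerobic bacteria.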

Streptococcus pneumoniae [2] = experiment: In vitro minimum inhibitory concentration for antibacterial activity against Streptococcus pneumoniae 210 (efflux-resistant strain encoded by the mef(A) gene); type: functional; summary of the method: as §1
Staphylococcus aureus [3] = experiment: In vitro minimum inhibitory concentration for antibacterial activity against erythromycin-susceptible strain Staphylococcus aureus […]; type: functional
Summary of the method: (§2)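 MIC by agar dilution following the Japan Society of Chemotherapy standard method for aerobic bacteria. S. aureus 209P-JC and S. pneumoniae IID553 are erythromycin-susceptible strains.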

Haemophilus influenzae [4] = experiment: In vitro minimum inhibitory concentration for antibacterial activity against Haemophilus influenzae ATCC 43095 (ampicillin-susceptible strain that does not produce beta-lactamase); type: functional; summary of the method: as §1
Streptococcus pneumoniae [5] = experiment: In vitro minimum inhibitory concentration for antibacterial activity against erythromycin susceptible strain Streptococcus pneumoniae IID553; type: functional
Streptococcus pneumoniae [6] = experiment: In vitro minimum inhibitory concentration for antibacterial activity against erythromycin-susceptible strain Streptococcus pneumoniae IID553; type: functional; summary of the method: as §2
Streptococcus pneumoniae [7] = experiment: In vitro minimum inhibitory concentration for antibacterial activity against Streptococcus pneumoniae 211 (MLSb-resistant strain encoded by the erm(B) gene); type: functional; summary of the method: as §1
Mus musculus [8] = experiment: Effective dose in vivo, in mouse inoculated intraperitoneally with 5.80*10e7 CFU of erythromycin susceptible strain Staphylococcus aureus Smith; type: functional; conditions: ip
Summary of the method: (§3)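 Mouse protection test: mice were infected intraperitoneally with erythromycin-susceptible S. aureus Smith or S. pneumoniae IID553. Compounds were given orally 1 h after inoculation.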

Staphylococcus aureus [9] = experiment: In vitro minimum inhibitory concentration for antibacterial activity against Staphylococcus aureus SR138 (constitutively MLSb-resistant strain encoded by the erm(A) gene); type: functional; summary of the method: as §1
Mus musculus [10] = experiment: Effective dose in vivo, in mouse inoculated intraperitoneally with 1.47*10e3 CFU of erythromycin susceptible strain Streptococcus pneumoniae IID553; type: functional; conditions: ip; summary of the method: as §3
Haemophilus influenzae [11] = experiment: In vitro minimum inhibitory concentration for antibacterial activity against Haemophilus influenzae ATCC 33533 (ampicillin-resistant strain that produces beta-lactamase); type: functional; summary of the method: as §1
Staphylococcus aureus [12] = experiment: In vitro minimum inhibitory concentration for antibacterial activity against erythromycin susceptible strain Staphylococcus aureus Smith; type: functional
[13] = Maximum concentration in the serum of mice following a single oral dose of 10 mg/kg (data represent mean in 3 mice); type: ADME, organism-based; set-up: dose 10 mg/kg, route oral; conditions: mouse
Summary of the method: (§4)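 Mice received a single 10 mg/kg oral dose. Serum and lung were sampled for drug levels. Cmax is in µg/mL and AUC over 0–8 h is in µg·h/mL. Values are the mean of three mice.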

[14] = Area under the curve was determined for the compound from the lung of mice following a single oral dose of 10 mg/kg (data represent mean in 3 mice); type: ADME, organism-based; set-up: dose 10 mg/kg, route oral; conditions: mouse, read-out: AUC 0-8; summary of the method: as §4
[15] = Maximum concentration in the lung of mice following a single oral dose of 10 mg/kg (data represent mean in 3 mice); type: ADME, organism-based; set-up: dose 10 mg/kg, route oral; conditions: mouse; summary of the method: as §4
Mus musculus [16] = experiment: Survival rate of mouse inoculated intraperitoneally with 5.05*10e7 CFU of erythromycin-susceptible strain Streptococcus pneumoniae IID553 after treatment with 3 mg of compound; type: functional
Summary of the method: (§5)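 Mouse protection test: mice were infected intraperitoneally with 5.05 × 10^7 CFU/mouse, then given the macrolide orally 1 h after inoculation. Survival was recorded as the read-out.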

[17] = Area under the curve was determined for the compound from the serum of mice following a single oral dose of 10 mg/kg (data represent mean in 3 mice); type: ADME, organism-based; set-up: dose 10 mg/kg, route oral; conditions: mouse, read-out: AUC 0-8; summary of the method: as §4
Mus musculus [18] = experiment: Survival rate of mouse inoculated intraperitoneally with 5.05*10e7 CFU of erythromycin-susceptible strain Streptococcus pneumoniae IID553 after treatment with 0.3 mg of compound; type: functional; summary of the method: as §5

SMILES	MIC (Staphylococcus aureus [1]) [µg/mL]	MIC (Streptococcus pneumoniae [2]) [µg/mL]	MIC (Staphylococcus aureus [3]) [µg/mL]	MIC (Haemophilus influenzae [4]) [µg/mL]	MIC (Streptococcus pneumoniae [5]) [µg/mL]	MIC (Streptococcus pneumoniae [6]) [µg/mL]	MIC (Streptococcus pneumoniae [7]) [µg/mL]	ED50 (Mus musculus [8]) [mg/kg]	MIC (Staphylococcus aureus [9]) [µg/mL]	ED50 (Mus musculus [10]) [mg/kg]	MIC (Haemophilus influenzae [11]) [µg/mL]	MIC (Staphylococcus aureus [12]) [µg/mL]	Cmax [13] [ng/mL]	AUC [14] [ng·h/mL]	Cmax [15] [ng/mL]	Survival rate (Mus musculus [16]) [%]	AUC [17] [ng·h/mL]	Survival rate (Mus musculus [18]) [%]
CC[C@H]1OC(=O)[C@H](C)[C@@H](OC(=O)Cc2cccnc2)[C@H](C)[C@@H](OC2O[C@H](C)C[C@H](N(C)C)[C@H]2O)[C@@](C)(OC)C[C@@H](C)C(=O)[C@H](C)[C@H]2NC(=O)O[C@@]21C (stereo partly drawn)	0.39 (≈ 0.531 µM)	0.1 (≈ 0.136 µM)	0.05 (≈ 0.0681 µM)	3.13 (≈ 4.26 µM)	0.05 (≈ 0.0681 µM)	0.05 (≈ 0.0681 µM)	> 100	6.99	> 100	17.5	3.13 (≈ 4.26 µM)	0.2 (≈ 0.273 µM)						
CC[C@H]1OC(=O)[C@H](C)[C@@H](OC(=O)Cc2cccnc2)[C@H](C)[C@@H](OC2O[C@H](C)C[C@H](N(C)C)[C@H]2O)[C@@](C)(OC)C[C@@H](C)C(=O)[C@H](C)[C@H]2OC(=O)O[C@@]21C (stereo partly drawn)	0.39 (≈ 0.531 µM)	0.2 (≈ 0.272 µM)	0.2 (≈ 0.272 µM)	3.13 (≈ 4.26 µM)	0.05 (≈ 0.068 µM)	0.05 (≈ 0.068 µM)	> 100	17.5	> 100	51.1	3.13 (≈ 4.26 µM)	0.2 (≈ 0.272 µM)						
CC[C@H]1OC(=O)[C@H](C)[C@@H](OC(=O)Cc2cccnc2)[C@H](C)[C@@H](OC2O[C@H](C)C[C@H](N(C)C)[C@H]2O)[C@@]2(C)C[C@@H](C)[C@H](OC(=O)O2)[C@H](C)[C@H]2OC(=O)O[C@@]21C (stereo partly drawn)	0.2 (≈ 0.267 µM)	0.1 (≈ 0.134 µM)	0.1 (≈ 0.134 µM)	0.78 (≈ 1.04 µM)		0.025 (≈ 0.0334 µM)	100 (≈ 134 µM)		> 100		0.78 (≈ 1.04 µM)		120	2460	1350	90	230	30
CC[C@H]1OC(=O)[C@H](C)[C@@H](O[C@H]2C[C@@](C)(OC)[C@@H](O)[C@H](C)O2)[C@H](C)[C@@H](O[C@@H]2O[C@H](C)C[C@H](N(C)C)[C@H]2O)[C@](C)(OC)C[C@@H](C)C(=O)[C@H](C)[C@@H](O)[C@]1(C)O [CLARITHROMYCIN]	> 100	0.78 (≈ 1.04 µM)	0.1 (≈ 0.134 µM)	6.25 (≈ 8.36 µM)	0.025 (≈ 0.0334 µM)	0.05 (≈ 0.0668 µM)	> 100	7.6	> 100	13.5	3.13 (≈ 4.18 µM)	0.2 (≈ 0.267 µM)	1210	30400	14100	100	1310	50
CC[C@H]1OC(=O)[C@H](C)[C@@H](OC(=O)Cc2cccnc2)[C@H](C)[C@@H](OC2O[C@H](C)C[C@H](N(C)C)[C@H]2O)[C@@](C)(OC)C[C@@H](C)C(=O)[C@H](C)[C@@H](O)[C@]1(C)O (stereo partly drawn)	1.56 (≈ 2.2 µM)	0.39 (≈ 0.55 µM)	0.78 (≈ 1.1 µM)	12.5 (≈ 17.6 µM)	0.2 (≈ 0.282 µM)	0.39 (≈ 0.55 µM)	> 100	9.57	> 100	40.8	12.5 (≈ 17.6 µM)	0.78 (≈ 1.1 µM)						
